Common to all, as to conditions: stereoisomer not certain
The target in one experiment is T1, UniProt Q8VGV7.
T1 sequence (whole entry): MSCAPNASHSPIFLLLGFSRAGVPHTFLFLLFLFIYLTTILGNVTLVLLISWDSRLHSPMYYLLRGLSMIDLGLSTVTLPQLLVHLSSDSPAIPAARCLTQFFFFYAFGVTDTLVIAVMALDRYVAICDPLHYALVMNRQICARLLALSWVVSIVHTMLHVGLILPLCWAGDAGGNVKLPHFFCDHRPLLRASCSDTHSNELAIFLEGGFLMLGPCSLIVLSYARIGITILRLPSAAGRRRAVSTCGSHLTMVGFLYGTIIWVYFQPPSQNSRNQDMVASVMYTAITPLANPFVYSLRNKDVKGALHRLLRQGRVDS
In a few lines: (§1)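 Whether a receptor–molecule pair is responsive (active) rests on the original authors' judgment that its measured signal was statistically different from baseline. Pairs without that judgment are non-responsive (inactive). Sources used varied assay methods, commonly transient luciferase assays in mammalian cell lines.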

The target in the next experiment is T2, UniProt Q8VGX3.
T2 sequence (whole entry): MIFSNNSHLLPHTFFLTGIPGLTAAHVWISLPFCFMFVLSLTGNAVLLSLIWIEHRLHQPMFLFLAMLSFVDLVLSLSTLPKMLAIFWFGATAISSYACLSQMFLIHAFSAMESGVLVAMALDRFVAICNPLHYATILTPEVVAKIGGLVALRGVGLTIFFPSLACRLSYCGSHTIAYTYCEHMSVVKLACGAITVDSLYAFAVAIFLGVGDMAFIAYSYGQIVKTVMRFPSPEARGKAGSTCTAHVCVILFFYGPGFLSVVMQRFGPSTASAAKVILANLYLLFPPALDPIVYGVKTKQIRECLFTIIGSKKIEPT
In a few lines:
as §1

Another experiment concerns the target T3, UniProt Q8VGX5.
T3 sequence (whole entry): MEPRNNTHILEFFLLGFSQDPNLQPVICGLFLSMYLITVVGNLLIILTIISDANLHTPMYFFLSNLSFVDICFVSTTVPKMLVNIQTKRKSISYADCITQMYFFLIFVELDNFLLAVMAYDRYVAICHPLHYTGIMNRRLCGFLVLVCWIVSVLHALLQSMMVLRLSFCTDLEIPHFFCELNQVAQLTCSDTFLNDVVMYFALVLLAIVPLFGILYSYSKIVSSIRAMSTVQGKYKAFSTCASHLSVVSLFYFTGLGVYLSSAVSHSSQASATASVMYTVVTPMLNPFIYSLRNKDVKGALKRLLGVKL
The essentials: as §1

The target in the next experiment is T4, UniProt Q8VGX8.
T4 sequence (whole entry): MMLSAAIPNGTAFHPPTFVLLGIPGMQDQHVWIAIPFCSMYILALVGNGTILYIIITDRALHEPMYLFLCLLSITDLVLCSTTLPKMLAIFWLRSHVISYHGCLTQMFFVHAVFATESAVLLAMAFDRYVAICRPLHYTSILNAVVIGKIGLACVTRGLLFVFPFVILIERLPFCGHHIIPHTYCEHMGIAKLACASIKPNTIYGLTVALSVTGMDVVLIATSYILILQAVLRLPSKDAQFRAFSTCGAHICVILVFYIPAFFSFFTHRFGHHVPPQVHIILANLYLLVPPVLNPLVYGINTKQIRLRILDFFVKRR
In a few lines: as §1

A further experiment has as its target T5, UniProt Q8VGY6.
T5 sequence (whole entry): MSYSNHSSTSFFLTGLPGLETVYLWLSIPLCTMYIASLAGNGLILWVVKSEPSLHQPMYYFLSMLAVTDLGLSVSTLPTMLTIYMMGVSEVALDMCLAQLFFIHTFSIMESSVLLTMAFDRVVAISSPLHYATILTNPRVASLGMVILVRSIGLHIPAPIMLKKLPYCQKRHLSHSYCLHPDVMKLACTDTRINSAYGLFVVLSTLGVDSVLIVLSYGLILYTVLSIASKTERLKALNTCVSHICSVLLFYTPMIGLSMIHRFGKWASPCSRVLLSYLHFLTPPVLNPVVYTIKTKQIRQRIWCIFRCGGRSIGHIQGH
In a few lines: as §1

A further experiment has as its target T6, UniProt Q8VGZ2.
T6 sequence (whole entry): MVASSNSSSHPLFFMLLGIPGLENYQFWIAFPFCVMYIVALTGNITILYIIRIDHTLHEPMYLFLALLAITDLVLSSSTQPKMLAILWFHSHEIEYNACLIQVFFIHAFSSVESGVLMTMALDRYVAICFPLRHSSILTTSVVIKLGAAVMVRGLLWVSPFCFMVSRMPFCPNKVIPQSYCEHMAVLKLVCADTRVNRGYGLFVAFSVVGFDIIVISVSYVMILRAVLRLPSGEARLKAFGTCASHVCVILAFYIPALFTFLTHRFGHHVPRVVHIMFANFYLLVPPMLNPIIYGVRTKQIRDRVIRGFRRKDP
The essentials: as §1

The target of the next experiment is T7, UniProt Q8VGZ7.
T7 sequence (whole entry): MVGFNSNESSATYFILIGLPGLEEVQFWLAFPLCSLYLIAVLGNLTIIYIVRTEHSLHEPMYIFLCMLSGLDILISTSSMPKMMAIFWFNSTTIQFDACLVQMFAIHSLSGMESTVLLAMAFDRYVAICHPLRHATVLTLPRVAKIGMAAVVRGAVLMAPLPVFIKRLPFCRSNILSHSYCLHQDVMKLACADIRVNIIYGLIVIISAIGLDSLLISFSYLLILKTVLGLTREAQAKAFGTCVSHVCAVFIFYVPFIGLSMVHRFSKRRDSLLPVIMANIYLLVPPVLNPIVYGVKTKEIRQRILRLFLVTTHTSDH
The essentials: as §1

A further experiment addresses T8, UniProt Q8VH10.
T8 sequence (whole entry): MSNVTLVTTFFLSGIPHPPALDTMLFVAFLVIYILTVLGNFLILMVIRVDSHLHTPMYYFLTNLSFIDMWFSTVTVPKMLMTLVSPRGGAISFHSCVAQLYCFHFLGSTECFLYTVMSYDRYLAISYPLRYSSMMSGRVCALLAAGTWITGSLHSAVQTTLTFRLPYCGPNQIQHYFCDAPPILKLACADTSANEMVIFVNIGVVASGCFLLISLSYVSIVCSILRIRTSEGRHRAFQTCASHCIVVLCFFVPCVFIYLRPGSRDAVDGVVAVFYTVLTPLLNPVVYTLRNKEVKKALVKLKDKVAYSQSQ
The essentials:
as §1

The next experiment addresses T9, UniProt Q8VH16.
T9 sequence (whole entry): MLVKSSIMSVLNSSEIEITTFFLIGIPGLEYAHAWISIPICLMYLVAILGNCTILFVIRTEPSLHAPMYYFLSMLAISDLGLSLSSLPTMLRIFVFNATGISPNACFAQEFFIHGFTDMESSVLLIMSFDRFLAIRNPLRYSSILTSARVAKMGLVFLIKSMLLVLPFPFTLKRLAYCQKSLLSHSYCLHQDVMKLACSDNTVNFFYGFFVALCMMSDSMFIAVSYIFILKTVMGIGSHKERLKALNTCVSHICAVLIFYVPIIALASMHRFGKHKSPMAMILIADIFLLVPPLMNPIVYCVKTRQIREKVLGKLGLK
The essentials: as §1

For another experiment, the target named is T10, UniProt Q8VH20.
T10 sequence (whole entry): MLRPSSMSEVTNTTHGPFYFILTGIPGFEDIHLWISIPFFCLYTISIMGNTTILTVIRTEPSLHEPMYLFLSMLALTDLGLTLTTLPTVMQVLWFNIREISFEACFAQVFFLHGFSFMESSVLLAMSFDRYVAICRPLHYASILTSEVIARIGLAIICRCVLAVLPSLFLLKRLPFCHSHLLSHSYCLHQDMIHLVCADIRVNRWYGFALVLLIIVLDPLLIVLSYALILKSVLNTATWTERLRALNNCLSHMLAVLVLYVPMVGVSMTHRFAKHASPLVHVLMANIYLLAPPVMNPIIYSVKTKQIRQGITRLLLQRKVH
In a few lines: as §1

The structures appear in SMILES notation.
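Further: active if original authors judged signal statistically different from baseline.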

Regarding `C=CCOC(=O)Cc1ccccc1`, the “odorant receptor agonist call” value with UniProt Q8VGV7, with UniProt Q8VGX3, with UniProt Q8VGX8, with UniProt Q8VGY6, with UniProt Q8VGZ2 and in the experiment with UniProt Q8VGZ7 was “inactive” each time. For the same molecule, the “odorant receptor agonist call” value with UniProt Q8VH16 and with UniProt Q8VH20 was “inactive” each time. Further, the “odorant receptor agonist call” value with UniProt Q8VGX5 and with UniProt Q8VH10 was “active” each time.

These data come from the M2OR odorant receptor database.
